Experimental data taken from PMC9988221 (Journal of Clinical Psychopharmacology, 2023).
Like-named read-outs stand apart in the source and are kept apart here. Marks after values point to notes of the source that are not given here.

How the values were obtained:
[1] = format: in vivo, human; details: for Cmax, gMean / AUC(0-t) / AUC(0-inf) / half-life / Cmax / AUC0–tz, gMean: plasma; for AUC(0-t) / AUC(0-inf) / half-life / Cmax: male, human; for AUC(0-t): AUC0–tz; for AUC(0-inf): AUC0–∞; for AUC0–tz, Adjusted gMean Ratio (90% CI) / Cmax, Adjusted gMean Ratio (90% CI): probe drug + steady-state BI 425809 25 mg vs probe drug only
P-gp = P-gp (Homo sapiens, UniProt P08183); format: in vitro ADME; details: Caco-2 cell monolayer; zosuquidar 1 μM, BI 425809 1-100 μM
Sequence of P-gp (P08183 whole entry): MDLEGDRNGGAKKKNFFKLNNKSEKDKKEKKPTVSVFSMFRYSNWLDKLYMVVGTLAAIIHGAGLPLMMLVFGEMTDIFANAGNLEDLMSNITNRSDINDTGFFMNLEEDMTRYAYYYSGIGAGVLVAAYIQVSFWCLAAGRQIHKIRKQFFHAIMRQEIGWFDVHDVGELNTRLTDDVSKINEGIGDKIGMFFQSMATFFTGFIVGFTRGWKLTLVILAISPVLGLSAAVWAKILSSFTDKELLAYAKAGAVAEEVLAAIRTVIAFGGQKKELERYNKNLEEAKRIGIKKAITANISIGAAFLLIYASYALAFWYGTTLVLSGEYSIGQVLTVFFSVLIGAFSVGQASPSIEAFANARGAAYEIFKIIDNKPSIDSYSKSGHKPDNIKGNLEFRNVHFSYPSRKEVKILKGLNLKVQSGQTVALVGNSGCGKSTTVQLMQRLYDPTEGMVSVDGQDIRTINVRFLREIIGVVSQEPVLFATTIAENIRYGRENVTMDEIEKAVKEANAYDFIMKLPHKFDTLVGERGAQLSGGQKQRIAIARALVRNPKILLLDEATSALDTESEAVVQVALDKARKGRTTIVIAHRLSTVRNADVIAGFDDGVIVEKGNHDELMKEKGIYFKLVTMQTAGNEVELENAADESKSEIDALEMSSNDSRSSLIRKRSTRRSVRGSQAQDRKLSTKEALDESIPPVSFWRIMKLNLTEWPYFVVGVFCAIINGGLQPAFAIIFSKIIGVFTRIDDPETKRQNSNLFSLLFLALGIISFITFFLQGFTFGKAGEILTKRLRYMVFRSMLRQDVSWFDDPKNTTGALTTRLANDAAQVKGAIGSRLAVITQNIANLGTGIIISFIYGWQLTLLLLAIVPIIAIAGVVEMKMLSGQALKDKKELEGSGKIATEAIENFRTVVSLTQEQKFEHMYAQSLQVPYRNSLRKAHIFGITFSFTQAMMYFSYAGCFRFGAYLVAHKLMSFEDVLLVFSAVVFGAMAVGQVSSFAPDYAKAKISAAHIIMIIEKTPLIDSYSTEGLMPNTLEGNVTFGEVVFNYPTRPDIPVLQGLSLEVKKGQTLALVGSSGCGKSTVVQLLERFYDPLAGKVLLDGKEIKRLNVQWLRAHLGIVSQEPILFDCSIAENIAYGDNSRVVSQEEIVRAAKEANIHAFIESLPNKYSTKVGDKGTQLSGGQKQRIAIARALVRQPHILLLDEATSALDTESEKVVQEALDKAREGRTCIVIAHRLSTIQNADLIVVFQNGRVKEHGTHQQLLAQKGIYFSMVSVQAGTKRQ
How it was run: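 Bidirectional Caco-2 monolayer transport in HBSS with 15 mM HEPES, pH 7.4, after 30 min equilibration. [³H]digoxin (1 μM) went in the donor side, and test compound (1–100 μM) or zosuquidar (1 μM) on both sides. After 30 min preincubation, sampling ran to 90 min and was read by scintillation counting. Papp gave the B-to-A/A-to-B efflux ratio, and IC50 with slope factor came from nonlinear regression of efflux ratio against inhibitor concentration.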

[2] = +BI 425809 25 mg at steady state
[3] = Probe Drug + BI 425809 25 mg once daily at steady state, healthy males
[4] = arithmetic mean (SD), +BI 425809 25 mg at steady state
[5] = gMean, Probe Drug + BI 425809 25 mg once daily at steady state, healthy males
[6] = gMean, Probe Drug Only, healthy males
[7] = probe drug alone (cocktail or digoxin alone)

Row | SMILES | Cmax, gMean [1, 3] [ng/mL] | Cmax, gMean ([1]; Probe Drug Only, healthy males) [ng/mL] | AUC(0-t) [1, 4] [ng·h/mL] | AUC(0-t) [1, 5] [ng·h/mL] | AUC(0-t) [1, 6] [ng·h/mL] | AUC(0-inf) [1, 4] [ng·h/mL] | AUC0–tz, Adjusted gMean Ratio (90% CI) [1] | Cmax, Adjusted gMean Ratio (90% CI) [1] | Cmax, arithmetic mean (SD) [1, 7] | Cmax [1, 4] [ng/mL] | Cmax [1, 5] [ng/mL] | Cmax [1, 6] [ng/mL] | AUC0–tz, arithmetic mean (SD) [1, 2] | AUC0–∞, arithmetic mean (SD) [1, 2] | AUC0–tz, gMean [1, 3] | AUC0–tz, gMean ([1]; Probe Drug Only, healthy males) | AUC0–tz, arithmetic mean (SD) [1, 7] | AUC0–∞, arithmetic mean (SD) [1, 7] | also measured
1 | C[C@H]1O[C@@H](O[C@H]2[C@@H](O)C[C@H](O[C@H]3[C@@H](O)C[C@H](O[C@H]4CC[C@@]5(C)[C@H](CC[C@@H]6[C@@H]5C[C@@H](O)[C@]5(C)[C@@H](C7=CC(=O)OC7)CC[C@]65O)C4)O[C@@H]3C)O[C@@H]2C)C[C@H](O)[C@@H]1O [Digoxin, digoxin] | 1.1 | 1.1 | 10 | 9.5 | 9.7 | 20.1 | 97.9 (86.6–110.6) % | 100.6 (86.9–116.5) % | 1.1 (0.3) ng/mL | – | – | – | – | – | – | – | – | – | Cmax, arithmetic mean (SD) [1, 2]: 1.1 (0.3) ng/mL; half-life ([1]; t1/2, arithmetic mean (SD), +BI 425809 25 mg at steady state): 54.2 h; adjusted gMean ratios for AUC0–tz and Cmax (in words) ([1]; presence vs absence of steady-state BI 425809): within ±4% of 100%
2 | Cc1ncc2n1-c1ccc(Cl)cc1C(c1ccccc1F)=NC2 [Midazolam, midazolam] | – | – | 16.7 | 16.6 | 23.5 | 17.4 | 70.6 (63.9–78.1) % | 77.6 (67.3–89.4) % | 9.03 (3.3)* ng/mL | 6.9 | 6.6 | 8.5 | – | – | – | – | – | – | decrease of the adjusted gMean ratio ([1]; BI 425809 25 mg once daily): 29.4%; half-life ([1]; t1/2, gMean (geometric coefficient of variation), on a background of steady-state BI 425809): 2.8 h; t1/2, gMean (geometric coefficient of variation) ([1]; midazolam alone): 3.3 [22.8] hours; AUC0–tz, Adjusted gMean Ratio (90% CI) ([1]; listed as midazolam): 70.6%; Cmax, Adjusted gMean Ratio (90% CI) ([1]; listed as midazolam): 77.6%
3 | COc1ccc2[nH]c([S+]([O-])Cc3ncc(C)c(OC)c3C)nc2c1 (centres unmarked) [Omeprazole, omeprazole] | – | – | – | 430 | 483 | 609 | – | – | – | 257 | 225 | 220 | 604.0 (733.0) ng⋅h/mL | – | – | – | – | – | –
4 | CC(=O)C[C@H](c1ccccc1)c1c(O)c2ccccc2oc1=O [R-warfarin] | 541.8 | 525.0 | – | – | – | – | – | – | – | – | – | – | 23,000.0 (5360.0) ng⋅h/mL | 27,500.0 (7200.0) ng⋅h/mL | 22,457.1 ng⋅h/mL | 22,615.1 ng⋅h/mL | 23,000.0 (4860.0) ng⋅h/mL | 27,900.0 (6680.0) ng⋅h/mL | –
5 | CC(=O)C[C@@H](c1ccccc1)c1c(O)c2ccccc2oc1=O [S-warfarin] | 553.7 | – | – | – | – | – | – | – | – | – | – | – | 15,600.0 (3590.0) ng⋅h/mL | 17,000.0 (3880.0) ng⋅h/mL | 15,205.1 ng⋅h/mL | 15,107.9 ng⋅h/mL | 15,400.0 (3480.0) ng⋅h/mL | 16,900.0 (3870.0) ng⋅h/mL | –
6 | O[C@@H](COc1cccc2ncccc12)CN1CCN([C@@H]2c3ccccc3[C@@H]3[C@H](c4ccccc42)C3(F)F)CC1 [zosuquidar] | – | – | – | – | – | – | – | – | – | – | – | – | – | – | – | – | – | – | effect on P-gp-mediated transcellular transport of digoxin (in words) (P-gp): inhibited
